Screens: PubChem, several laboratories
Diaph act CS = diaphorase activation or chemical reduction counter-screen | Diaphorase/resazurin coupled assay, resorufin fluorescence, 16 min; hits give high values; 1 = vehicle wells, 0 = NADH-free wells | activation factor at 20 µM | 190,000 tested, 0.005% active;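 active = diaphorase activity raised at least twofold by the compound at 20 µM; inactive = activation factor below 2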
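Material: bacterial diaphorase enzyme (C. kluyveri); amount: enzyme 0.07 U/mL final; reagent: NADH substrate 0.114 mM plus resazurin dye 0.1 mM, final; doses: single compound dose of 20 µM, 1% DMSO final; timing: 16 min enzyme reaction, ambient temperature; measured by: fluorescence of resorufin, 544 nm excitation, 590 nm emission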
Diaph inh CS = diaphorase inhibition or chemical oxidation counter-screen; diaphorase resazurin-to-resorufin fluorescence, NADH, 16 min; bacterial (C. kluyveri) enzyme, not human; inhibition, % at 20 µM; 190,000 tested, 0.69% active;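 active = primary screen inhibition at 20 µM above a set limit, cut at about 50% in these data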;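 note: plate controls were DMSO with full reaction for no effect and wells lacking NADH for full effect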
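System: Bacterial diaphorase enzyme (C. kluyveri) | Incubation: 16-min room-temperature incubation before reading | Benchmarks: No-NADH positive control and DMSO neutral control | Measured by: Resorufin fluorescence 544/590 nm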
WT yeast gro inh = growth inhibition of WT yeast, mitochondrial fusion screen; mitochondrial fusion phenotypic screen, WT strain; inhibition, % at 10 µM; AID 1362; 190,000 tested, 2.1% active; in the data active = inhibition above about 58%; tested in S. cerevisiae
L major viab = reduces viability of Leishmania major promastigotes | resazurin fluorescence viability | 200,000 tested, 9% active | AID 1063 | inhibition, % at 10 µM; in the data active = inhibition above about 50%;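 note: promastigotes grown with compound for 44 hours at 28 °C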
ROMK primary = modulates human ROMK potassium channel activity; B-score at 10 µM; 130,000 tested, 2% active; AID 1918; Tet-inducible ROMK, thallium flux fluorescence; actives lie on both sides; P48048;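 active = signal ratio slope over the read window, or its plate-corrected B-score, at least 3 SD from the plate mean, either direction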;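 note: B-score of the F/F0 ratio slope over 7 to 12 s after thallium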
Cl transport mod = modulators of human KCC2 chloride dependent transport. B-score of Tl+ flux slope (higher = more flux/activation; lower = inhibition) at 10 µM. 190,000 tested, 2.2% active. Q9H2X9. KCC2 cells, thallium flux FluoZin-2 fluorescence;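 active = thallium flux slope and its plate-corrected score both differing from the plate sample mean at a set confidence after two filtering rounds, in either direction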;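 note: slope of fluorescence scaled to starting intensity during 10 to 20 s after thallium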
Target sequence (Q9H2X9 whole entry, looked up): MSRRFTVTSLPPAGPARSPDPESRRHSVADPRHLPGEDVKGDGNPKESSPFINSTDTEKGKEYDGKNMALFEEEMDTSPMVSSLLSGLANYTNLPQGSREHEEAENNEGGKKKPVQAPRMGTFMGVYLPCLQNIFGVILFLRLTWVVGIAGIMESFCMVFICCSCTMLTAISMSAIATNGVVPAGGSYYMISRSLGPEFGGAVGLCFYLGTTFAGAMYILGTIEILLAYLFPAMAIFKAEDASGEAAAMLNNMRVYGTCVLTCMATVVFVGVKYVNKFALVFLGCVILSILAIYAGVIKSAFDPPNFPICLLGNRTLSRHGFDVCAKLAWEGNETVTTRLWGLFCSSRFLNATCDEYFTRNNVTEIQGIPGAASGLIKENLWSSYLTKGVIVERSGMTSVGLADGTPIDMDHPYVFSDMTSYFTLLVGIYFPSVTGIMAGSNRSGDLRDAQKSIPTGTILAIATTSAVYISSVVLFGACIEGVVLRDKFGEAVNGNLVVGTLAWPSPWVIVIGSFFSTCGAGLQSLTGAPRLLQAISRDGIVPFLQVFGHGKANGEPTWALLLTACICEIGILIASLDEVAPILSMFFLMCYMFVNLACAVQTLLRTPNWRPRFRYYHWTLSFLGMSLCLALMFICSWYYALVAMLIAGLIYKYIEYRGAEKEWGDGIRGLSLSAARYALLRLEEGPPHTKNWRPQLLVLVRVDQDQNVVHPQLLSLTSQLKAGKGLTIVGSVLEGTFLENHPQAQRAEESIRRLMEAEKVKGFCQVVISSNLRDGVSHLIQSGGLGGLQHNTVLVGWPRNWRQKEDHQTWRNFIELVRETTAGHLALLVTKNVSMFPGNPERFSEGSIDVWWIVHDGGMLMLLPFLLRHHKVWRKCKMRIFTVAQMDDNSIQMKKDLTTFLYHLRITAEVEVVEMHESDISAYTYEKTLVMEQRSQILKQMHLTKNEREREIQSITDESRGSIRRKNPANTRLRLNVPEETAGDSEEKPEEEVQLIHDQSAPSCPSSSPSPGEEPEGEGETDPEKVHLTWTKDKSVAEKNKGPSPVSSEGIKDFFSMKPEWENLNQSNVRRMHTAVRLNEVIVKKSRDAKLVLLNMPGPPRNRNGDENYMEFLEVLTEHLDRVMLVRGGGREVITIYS
KCC2 sec1 = confirmation of human KCC2 transport modulators | HEK293-KCC2, thallium flux, FluoZin2 fluorescence; hits give high values | shares compounds with Cl transport mod | normalised thallium flux (F/F0 slope) at 10 µM | 3,700 tested, 15% active;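 active = thallium flux slope above the same plate's solvent-only control mean plus 3 SD; inconclusive = the two replicate wells disagree; inactive = no significant difference from solvent-only control wells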
KCC2 bumet counter = bumetanide-insensitive thallium flux in KCC2 cells with ouabain, counter-screen. shares compounds with Cl transport mod. normalized thallium flux at 10 µM. 3,700 tested, 49% active. HEK293-KCC2 + bumetanide/ouabain, thallium flux FluoZin2; hits give high values;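 active = thallium entry rate above the same plate's blocked-transporter control wells by more than 3 SD; inconclusive = the two repeat wells disagree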;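 note: raw slope of fluorescence over initial fluorescence between 10 and 20 s after thallium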
KCC2 sec2 = confirmation of human KCC2 transport modulators; normalized thallium flux at 10 µM; HEK293-KCC2, thallium flux FluoZin2 fluorescence; actives lie on both sides; F/F0 rise rate, 10–20 s post-thallium; 3,700 tested, 23% active; shares compounds with Cl transport mod;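 active = thallium flux slope more than 3 SD above or below the plate's solvent-only control mean, mostly below; inconclusive = the two repeat wells disagreed; inactive = no significant shift from solvent-only controls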;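 note: raw slope with 0.1% DMSO as baseline and bumetanide as block control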
HEK293 Tl flux = acts in parental HEK cells, KCC2 counter-screen; shares compounds with Cl transport mod; HEK293 parental cells, thallium flux FluoZin2, ouabain; baseline-ratio fluorescence slope, 10–20 s after thallium; thallium flux rate (normalised fluorescence) at 10 µM; 3,700 tested, 46% active; AID 1716;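 active = thallium flux rate significantly above the same plate's solvent-only control wells, beyond their mean plus 3 SD; inconclusive = the two replicate wells gave conflicting results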
KCC2 retest ouab = KCC2 (human) modulation, ouabain retest. AID 1717. raw Tl+ flux slope (below DMSO = inhibition, above = activation) at 10 µM. 3,700 tested, 48% active. HEK293-KCC2, thallium flux FluoZin2 fluorescence; bidirectional: low = inhibitor, high = activator. shares compounds with Cl transport mod;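 active = thallium flux slope beyond 3 SD from same-plate DMSO control mean in most replicates, usually higher, sometimes lower; inconclusive = repeat tests gave conflicting results; inactive = no significant difference from controls in most replicates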;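 note: slope of initial-normalized fluorescence between seconds 10 and 20 after thallium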
HEK counter2 = parental HEK flux effect, counter-screen 2 | shares compounds with Cl transport mod | HEK293 parental, thallium flux FluoZin-2 fluorescence slope | thallium flux slope at 10 µM | 3,700 tested, 33% active;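 active = thallium flux slope above the same plate's solvent-control mean plus 3 SD in both duplicate wells; inconclusive = duplicate wells that disagreed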;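 note: run without ouabain in cells lacking the KCC2 cotransporter; slope of fluorescence scaled to its starting value between 10 and 20 s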
* marks the source's active call; other numbers are inactive results; ? = inconclusive; . = no result given. Most compounds without a hit are left out; they make up all but 12% or so of the library.

SMILES | Diaph act CS | Diaph inh CS | WT yeast gro inh | L major viab | ROMK primary | Cl transport mod | KCC2 sec1 | KCC2 bumet counter | KCC2 sec2 | HEK293 Tl flux | KCC2 retest ouab | HEK counter2
CCOc1cc(C2Nc3cccc4cccc(c34)N2)ccc1O | 0.6 | 37 | 19 | 9 | -0.57 | 0.5 | . | . | . | . | . | .
Nc1nc(NC(=O)c2ccccc2)nn1-c1ccccc1 | 0.9 | 7 | -10 | -3 | -0.13 | -0.27 | . | . | . | . | . | .
C/C(=N\NC(=O)c1cccc([N+](=O)[O-])c1)c1ccco1 | . | . | . | . | . | 12* | 0.0077 | 0.025* | 0.038 | 0.019* | 0.029* | 0.026*
COc1cccc(OC)c1C(=O)OCC(=O)Nc1cccnc1Cl | 1.1 | -8 | -34 | -1 | 1 | 0.93 | . | . | . | . | . | .
Cc1cccc(C)c1Nc1nnc(SCC(=O)Nc2ncc(C(F)(F)F)cc2Cl)s1 | 0.8 | 20 | 20 | -2 | -1 | -6.5* | 0.0057* | 0.0069 | 0.025* | ? | 0.014* | 0.0093
O=C(Nc1nnc(COc2ccccc2F)s1)Nc1ccccc1F | . | . | . | . | . | 2.6* | 0.0086 | 0.0054 | 0.032 | 0.0078 | 0.022 | 0.01
CCn1nc(NC(=O)c2ccccn2)c2cc3cc(C)ccc3nc21 | 0.8 | 19 | 27 | 3 | . | 7.3* | 0.0056 | 0.0036 | 0.026 | 0.0073 | 0.018 | ?
CCNc1nc(Oc2ccc(OC)cc2)cc(C(F)(F)F)n1 | 0.9 | 13 | 25 | -1 | -0.013 | -0.041 | . | . | . | . | . | .
CC(O)c1nc2ccccc2n1CCOc1ccccc1 (stereo not given) | 1 | 2 | -16 | 6 | -1.2 | -0.85 | . | . | . | . | . | .
CC(C)c1ccc(C(=O)N(c2ccccn2)C(C)c2ccco2)cc1 (stereo not given) | 0.8 | 20 | 0 | 13 | . | -0.25 | . | . | . | . | . | .
COc1cc(OC)c(NC(=O)C(=O)CC(=O)c2ccc(C)cc2C)cc1Cl | 0.8 | 22 | -3 | 100* | -0.47 | 16* | 0.01 | 0.046* | 0.031 | 0.019* | 0.027 | 0.012*
c1ccc(-n2c(-c3ccncc3)nnc2-c2ccco2)cc1 | 0.9 | 14 | 5 | -6 | . | . | 0.017 | 0.0048 | 0.029 | 0.007 | 0.016 | 0.011
CCCn1c(SCC(=O)N2c3ccccc3CC2C)nnc1-c1ccco1 (stereo not given) | 0.9 | 13 | 10 | 0 | 0.87 | -4.8* | 0.0083 | 0.0044 | 0.035 | ? | 0.018* | 0.0094
O=C(Oc1cccc(NC(=O)c2ccccc2Cl)c1)c1ccc([N+](=O)[O-])cc1 | 0.8 | 17 | 17 | 2 | . | . | . | . | . | . | . | .
Cc1cc(N2CCN(C)CC2)nc2ccc(NC(=S)N3CCN(c4cccc(Cl)c4)CC3)cc12 | 1.2 | -25 | 12 | 50 | 0.88 | 0.45 | . | . | . | . | . | .
Cc1ccc2c(c1)C1CN(C)CCC1N2C(=S)NC(=O)c1ccc(Cl)cc1Cl (stereo not given) | . | . | . | . | . | 61* | 0.023* | 0.11* | 0.03 | 0.032* | 0.061* | 0.013*
c1csc(-c2nc(CN3CCSCC3)cs2)c1 | . | . | . | . | 0.69 | -0.31 | . | . | . | . | . | .
Cc1nc(NCc2cccnc2)c2c3c(sc2n1)CC(C)CC3 (stereo not given) | 0.8 | 17 | -2 | 7 | 0.37 | 59* | 0.036* | 0.16* | 0.038* | 0.097* | 0.087* | 0.034*
Cc1ccc(NC(=S)N=Nc2c(O)[nH]c3ccccc23)cc1 | 1 | -3 | 46 | 91* | 0.27 | 4.3* | 0.0076 | 0.018* | 0.033 | 0.02* | 0.032* | 0.013*
CCOC(=O)c1cc2c(=O)[nH]ccc2nc1C | 1 | -2 | 27 | 0 | . | 13* | 0.011 | ? | 0.029 | 0.0074 | 0.033 | 0.01
Cc1ccccc1Oc1nnc(-c2cccs2)c2ccccc12 | 0.9 | 11 | 9 | 45 | . | -0.52 | . | . | . | . | . | .
CCOC(=O)c1c(C)[nH]c(C(=O)COC(=O)C2(C)CC2(Cl)Cl)c1C (stereo not given) | 0.8 | 18 | -1 | 13 | -0.2 | . | 0.0072 | 0.0042 | 0.028 | 0.0073 | 0.017 | 0.01
O=C(O)c1cccc(N2C(=S)N=C(Nc3ccccc3)C23CCCCC3)c1 | 1 | 2 | -15 | 7 | 0.12 | -1.9 | . | . | . | . | . | .
Cc1nc(CC(=O)Nc2nc(-c3ccccc3)cs2)cs1 | 0.8 | 18 | -4 | 14 | . | -3.4* | 0.0086 | 0.0056 | ? | 0.0086 | 0.017* | 0.012
COC(=O)c1sc(C(C)(C)C)cc1CS(=O)(=O)c1ccc(Cl)cc1 | . | . | . | . | . | -1.1 | . | . | . | . | . | .
SMILES | Diaph act CS | Diaph inh CS | WT yeast gro inh | L major viab | ROMK primary | Cl transport mod | KCC2 sec1 | KCC2 bumet counter | KCC2 sec2 | HEK293 Tl flux | KCC2 retest ouab | HEK counter2
CCOC(=O)c1c(C)[nH]c(C)c1C(=O)COC(=O)/C=C/c1ccc(OC(F)F)cc1 | 0.8 | 20 | 28 | 4 | . | -0.13 | . | . | . | . | . | .
NS(=O)(=O)c1cccc(NC(=O)Nc2ccccc2)c1 | . | . | . | . | 1.1 | 1.7 | . | . | . | . | . | .
COc1cc2c(cc1NC(=O)CSc1ccccn1)oc1ccccc12 | 0.9 | 11 | 8 | -5 | 0.33 | -4.8* | 0.008 | 0.0059 | 0.028 | 0.007 | 0.019 | 0.0085
Cc1cc(C)nc(N/N=C/c2ccccc2)n1 | 0.9 | 11 | 1 | -4 | -2.4 | 0.43 | . | . | . | . | . | .
Cc1cc(C)c(S(=O)(=O)/N=C2/C=C(SCC(=O)O)C(=O)c3ccccc32)cc1C | 0.7 | 29 | 66* | 100* | -1.2 | -4.2* | 0.0061 | 0.007* | ? | 0.0072 | 0.018 | 0.011
Cc1oc2nc(SCC(=O)N3CCCCC3)nc(N)c2c1C | 1 | 4 | -2 | 2 | 0.013 | 0.29 | . | . | . | . | . | .
N#Cc1ccc(CSc2nnc3[nH]c(=O)cc(N)n23)cc1 | 1 | -5 | -14 | -2 | -0.36 | 1.9 | . | . | . | . | . | .
Cn1nnnc1N=N/C(=N/Nc1ccccc1)c1ccccc1 | . | . | . | . | . | 60* | 0.026* | 0.094* | 0.057* | 0.044* | 0.052* | 0.045*
